Reference: ChEMBL document CHEMBL3272265, “Interferon inducing activities of derivatives of 1,3-dimethyl-4-(3-dimethylaminopropylamino)-1H-pyrazolo(3,4-b)quinoline and related compounds” (J Med Chem, 1976)
The source made the active and inactive calls. The rule behind the calls is not given here.

Legend:
Mus musculus [1] = assay: Induction of interferon level in CD-1 mouse serum at 100 mg/kg, ip after 18 to 20 hrs by vesicular stomatitis virus plaque reduction assay; assay type: functional, organism-based; design: dose 100 mg/kg
How it was run: (§1)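 Dosing was oral or ip in 15-g female CD-1 mice, at least three per dose level, with compound in sterile distilled water as a solution or suspension. Pooled sera were collected 18–20 hr after dosing. Interferon units/ml were quantified by a plaque reduction assay on mouse L cells with vesicular stomatitis virus challenge, run against an NIAID reference mouse interferon standard.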

Mus musculus [2] = assay: Induction of interferon level in CD-1 mouse serum at 300 mg/kg, ip after 18 to 20 hrs by vesicular stomatitis virus plaque reduction assay; assay type: functional, organism-based; design: dose 300 mg/kg; how it was run: as §1
Mus musculus [3] = assay: Toxicity in CD-1 mouse at 300 mg/kg, ip; assay type: organism-based; design: dose 300 mg/kg, route intraperitoneal; conditions: in vivo
Mus musculus [4] = assay: Induction of interferon level in CD-1 mouse serum at 400 mg/kg, po after 18 to 20 hrs by vesicular stomatitis virus plaque reduction assay; assay type: functional, organism-based; design: dose 400 mg/kg; how it was run: as §1
Mus musculus [5] = assay: Induction of interferon level >= 32 units/mL in ip dosed CD-1 mouse serum after 18 to 20 hrs by vesicular stomatitis virus plaque reduction assay; assay type: functional; conditions: CD-1, Serum, read-out: MED
How it was run: (§2)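 Female CD-1 mice (15 g; at least three per dose) received compound dissolved or suspended in sterile distilled water, orally or ip. They were bled 18–20 hr later and sera pooled. Interferon was titrated by plaque reduction in mouse L cells challenged with vesicular stomatitis virus, with an NIAID reference mouse interferon standard. MED was the lowest dose giving ≥32 units/ml. Top doses were 400 mg/kg po and 300 mg/kg ip.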

Mus musculus [6] = assay: Induction of interferon level >= 32 units/mL in po dosed CD-1 mouse serum after 18 to 20 hrs by vesicular stomatitis virus plaque reduction assay; assay type: functional; conditions: CD-1, Serum, read-out: MED; how it was run: as §2
Mus musculus [7] = assay: Induction of interferon level in CD-1 mouse serum at 50 mg/kg, ip after 18 to 20 hrs by vesicular stomatitis virus plaque reduction assay; assay type: functional, organism-based; design: dose 50 mg/kg; how it was run: as §1

| SMILES | Activity (Mus musculus [1]) | Activity (Mus musculus [3]) | minimal effective dose (Mus musculus [5]) [mg/kg] | minimal effective dose (Mus musculus [6]) [mg/kg] | other results |
| --- | --- | --- | --- | --- | --- |
| CCn1nc(C)c2c(NCCCN(C)C)c3ccccc3nc21.Cl | inactive | Toxic | – | – | Activity (Mus musculus [2]): inactive; Activity (Mus musculus [4]): inactive |
| CCN(CC)CCCNc1c2ccccc2nc2c1c(C)nn2C.Cl | – | – | 300 | 400 | – |
| Cc1cccc2nc3c(c(C)nn3C)c(NCCCN(C)C)c12.Cl | inactive | Toxic | – | – | Activity (Mus musculus [4]): inactive |
| Cc1nn(C)c2nc3ccccc3c(NCCCN3CCNCC3)c12.Cl | – | – | 100 | – | – |
| COc1ccc2c(NCCCN(C)C)c3c(C)nn(C)c3nc2c1.Cl | – | – | 50 | 50 | – |
| COc1ccc2nc3c(c(C)nn3C)c(NCCCN(C)C)c2c1.Cl | inactive | Toxic | – | 200 | – |
| Cc1nn(C)c2nc3ccccc3c(NN3CCN(C)CC3)c12.Cl | – | – | 300 | – | – |
| COc1cccc2c(NCCCN(C)C)c3c(C)nn(C)c3nc12.Cl | – | – | 50 | 100 | – |
| Cc1cc(C)c2nc3c(c(C)nn3C)c(NCCCN(C)C)c2c1.Cl | – | – | – | 400 | – |
| Cc1nn(C)c2nc3ccccc3c(N3CCC(CCN(C)C)CC3)c12.Cl | – | Toxic | – | – | Activity (Mus musculus [7]): inactive |
| Cc1nn(C)c2nc3cc(C(F)(F)F)ccc3c(NCCCN(C)C)c12.Cl | inactive | Toxic | – | – | – |
| Cc1nn(C)c2nc3cc(C(N)=O)ccc3c(NCCCN(C)C)c12 | – | – | – | – | Activity (Mus musculus [4]): inactive |
| Cc1nn(C)c2nc3ccc([N+](=O)[O-])cc3c(NCCCN(C)C)c12.Cl | inactive | Toxic | – | – | – |
| Cc1nn(C)c2nc3ccccc3c(NCCN(C)C)c12.Cl | – | – | – | 400 | – |
| Cc1nn(C)c2c1Cc1ccccc1N2 | – | – | – | – | Activity (Mus musculus [4]): inactive |
| Cc1nn(C)c2nc3c(c(C)nn3C)c(NCCCN(C)C)c12 | – | – | – | – | Activity (Mus musculus [4]): inactive |
| CCc1ccc2c(NCCCN(C)C)c3c(C)nn(C)c3nc2c1.Cl | inactive | Toxic | – | 200 | – |
| Cc1nn(C)c2nc3cccc([N+](=O)[O-])c3c(NCCCN(C)C)c12 | – | – | – | – | Activity (Mus musculus [4]): inactive |
| Cc1nn(C)c2nc3ccccc3c(OCCCN(C)C)c12.Cl | – | Toxic | – | – | Activity (Mus musculus [7]): inactive |
| Cc1nn(C)c2nc3cc(F)ccc3c(NCCCN(C)C)c12.Cl | – | – | – | ≥ 100 | – |
| Cc1nn(Cc2ccccc2)c2nc3ccccc3c(NCCCN(C)C)c12.Cl | inactive | Toxic | – | – | – |

| SMILES | Activity (Mus musculus [1]) | Activity (Mus musculus [3]) | minimal effective dose (Mus musculus [5]) [mg/kg] | minimal effective dose (Mus musculus [6]) [mg/kg] | other results |
| --- | --- | --- | --- | --- | --- |
| Cc1nn(C)c2nc3cc(Cl)ccc3c(NCCCN(C)C)c12.Cl | – | – | ≥ 100 | ≥ 100 | – |
| Cc1nn(C)c2nc3ccccc3c(CNCCCN(C)C)c12.Cl | – | – | ≥ 300 | – | – |
| CCCCN(CCCC)CCCNc1c2ccccc2nc2c1c(C)nn2C.Cl | inactive | Toxic | – | – | – |
| Cc1nn(C)c2nc3c(cnn3C)c(NCCCN(C)C)c12 | – | – | – | – | Activity (Mus musculus [4]): inactive |
| Cc1nn(C)c2nc3ccccc3c(NCCN3CCCC3)c12.Cl | inactive | Toxic | – | – | – |
| Cc1nn(C)c2nc3ccccc3c(NCCCN3CCN(C)CC3)c12.Cl | – | – | 300 | – | – |
| Cc1nn(C)c2nc3ccc(Cl)cc3c(NCCCN(C)C)c12.Cl | inactive | Toxic | – | – | – |
| COC(=O)Cn1nc(C)c2c(NCCCN(C)C)c3ccccc3nc21.Cl | inactive | Toxic | – | – | – |
| Cc1nn(C)c2nc3cc(N)ccc3c(NCCCN(C)C)c12 | – | – | – | – | Activity (Mus musculus [4]): inactive |
| Cc1ccc2nc3c(c(C)nn3C)c(NCCCN(C)C)c2c1.Cl | – | – | 50 | 50 | – |
| Cc1nn(C)c2nc3ccccc3c(N)c12 | – | – | – | – | Activity (Mus musculus [4]): inactive |
| Cc1nn(C)c2ncc(C(=O)O)c(NCCCN(C)C)c12 | – | – | – | – | Activity (Mus musculus [4]): inactive |
| CNCCCNc1c2ccccc2nc2c1c(C)nn2C.Cl | – | – | 150 | 200 | – |
| Cc1cc2nc3c(c(C)nn3C)c(NCCCN(C)C)c2cc1C.Cl | – | – | 25 | 50 | – |
| COc1cc2nc3c(c(C)nn3C)c(NCCCN(C)C)c2cc1OC.Cl | – | – | 50 | 50 | – |
| Cc1nn(C)c2nc3c(ccc4ncccc43)c(NCCCN(C)C)c12.Cl | – | – | 100 | 100 | – |
| Cc1nn(C)c2nccc(NCCCN(C)C)c12 | – | – | – | – | Activity (Mus musculus [4]): inactive |
| Cc1nn(C)c2nc3ccc(I)cc3c(NCCCN(C)C)c12.Cl | inactive | Toxic | – | ≥ 400 | – |
| Cc1nn(C)c2nc3ccccc3c(CCNCCCN(C)C)c12 | – | – | – | – | Activity (Mus musculus [4]): inactive |
| Cc1nn(C)c2nc3ccccc3c(NCCCN3CCCCC3)c12.Cl | inactive | Toxic | – | 200 | – |
| CCc1nn(C)c2nc3ccccc3c(NCCCN(C)C)c12.Cl | inactive | Toxic | – | 200 | – |
